According to ChEMBL document CHEMBL3751813, “Nonpeptidic Amphiphilic Xanthone Derivatives: Structure-Activity Relationship and Membrane-Targeting Properties” (J Med Chem, 2016):
Converted amounts (≈) assume the structure as drawn.

Tested on: Staphylococcus aureus
Experiment: Antibacterial activity against clinical isolates of Staphylococcus aureus DM4001R after 24 hrs by […]
Assay type: functional
Details: not given

SMILES | MIC [µg/mL]
COc1c(OCCCCn2cccn2)cc2oc3cc(OCCCCn4cccn4)c(CC=C(C)C)c(O)c3c(=O)c2c1CC=C(C)C | > 50
COc1c(OCCCCN2CCCC2)cc2oc3cc(OCCCCN4CCCC4)c(CCC(C)C)c(O)c3c(=O)c2c1CCC(C)C | 12.5 (≈ 18.8 µM)
COc1c(OCCCCN2CCN(CCN(C)C)CC2)cc2oc3cc(OCCCCN4CCN(CCN(C)C)CC4)c(CC=C(C)C)c(O)c3c(=O)c2c1CC=C(C)C | 6.25 (≈ 7.5 µM)
COc1c(OCCCCN(CCO)CCO)cc2oc3cc(OCCCCN(CCO)CCO)c(CC=C(C)C)c(O)c3c(=O)c2c1CC=C(C)C | 3.12 (≈ 4.29 µM)
COc1c(OCCCCN2CCN(C)CC2)cc2oc3cc(OCCCCN4CCN(C)CC4)c(CC=C(C)C)c(O)c3c(=O)c2c1CC=C(C)C | 6.25 (≈ 8.69 µM)
CCN1CCN(CCCCOc2cc3oc4cc(OCCCCN5CCN(CC)CC5)c(OC)c(CC=C(C)C)c4c(=O)c3c(O)c2CC=C(C)C)CC1 | 25 (≈ 33.5 µM)
O=c1c2ccc(OCCCCN3CCCC3)cc2oc2cc(OCCCCN3CCCC3)cc(O)c12 | > 50

Tested on: not listed separately
Experiment: Selectivity index, ratio of HC50 for hemolytic activity against New Zealand white rabbit RBC to MIC for clinical isolates of Staphylococcus aureus DM4001
Details: not given

SMILES | Selectivity ratio
COc1c(OCCCCN2CCCC2)cc2oc3cc(OCCCCN4CCCC4)c(CCC(C)C)c(O)c3c(=O)c2c1CCC(C)C | 1.4
COc1c(OCCCCN2CCN(CCN(C)C)CC2)cc2oc3cc(OCCCCN4CCN(CCN(C)C)CC4)c(CC=C(C)C)c(O)c3c(=O)c2c1CC=C(C)C | 5.7
COc1c(OCCCCN2CCN(C)CC2)cc2oc3cc(OCCCCN4CCN(C)CC4)c(CC=C(C)C)c(O)c3c(=O)c2c1CC=C(C)C | 5.2
CCN1CCN(CCCCOc2cc3oc4cc(OCCCCN5CCN(CC)CC5)c(OC)c(CC=C(C)C)c4c(=O)c3c(O)c2CC=C(C)C)CC1 | 5.5

Tested on: Staphylococcus aureus
Experiment: Induction of membrane permeabilization in clinical isolates of Staphylococcus aureus DM4001 at MIC by SYTOX green uptake assay
Assay type: functional
Details: not given
Method in brief: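 Exponential-phase cells washed twice in 20 mM PBS pH 7 and adjusted to OD620 0.09. Given 3 µM SYTOX Green and kept in the dark until fluorescence was stable, then compound added. Fluorescence followed in a stirred cuvette at ex 504/em 523 nm. Melittin 10 µg/mL was the positive control. Run at least twice; one run reported.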

SMILES | Activity [cps]
COc1c(OCCCCn2cccn2)cc2oc3cc(OCCCCn4cccn4)c(CC=C(C)C)c(O)c3c(=O)c2c1CC=C(C)C | 3445
COc1c(OCCCCN2CCN(CCN(C)C)CC2)cc2oc3cc(OCCCCN4CCN(CCN(C)C)CC4)c(CC=C(C)C)c(O)c3c(=O)c2c1CC=C(C)C | 5850
COc1c(OCCCCN(CCO)CCO)cc2oc3cc(OCCCCN(CCO)CCO)c(CC=C(C)C)c(O)c3c(=O)c2c1CC=C(C)C | 59694
COc1c(OCCCCN2CCN(C)CC2)cc2oc3cc(OCCCCN4CCN(C)CC4)c(CC=C(C)C)c(O)c3c(=O)c2c1CC=C(C)C | 7129
CCN1CCN(CCCCOc2cc3oc4cc(OCCCCN5CCN(CC)CC5)c(OC)c(CC=C(C)C)c4c(=O)c3c(O)c2CC=C(C)C)CC1 | 15095

Tested on: Staphylococcus aureus
Experiment: Induction of membrane permeabilization in clinical isolates of Staphylococcus aureus DM4001 assessed as ATP leakage at MIC incubated for 10 mins by firefly luciferase based luminometry analysis
Assay type: functional
Details: not given
Method in brief: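 Exponential-phase cells washed twice in 20 mM PBS pH 7 and set to OD620 0.3. Exposed 10 min at 37 °C, then spun at 4000 rpm for 5 min. Supernatant mixed with luciferase reagent (1 mM DTT, 0.5 mM D-luciferin, 1.25 µg/mL firefly luciferase). Luminescence read over 30 cycles.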

SMILES | Activity [µM]
COc1c(OCCCCn2cccn2)cc2oc3cc(OCCCCn4cccn4)c(CC=C(C)C)c(O)c3c(=O)c2c1CC=C(C)C | 0.31
COc1c(OCCCCN2CCN(CCN(C)C)CC2)cc2oc3cc(OCCCCN4CCN(CCN(C)C)CC4)c(CC=C(C)C)c(O)c3c(=O)c2c1CC=C(C)C | 2.975
COc1c(OCCCCN(CCO)CCO)cc2oc3cc(OCCCCN(CCO)CCO)c(CC=C(C)C)c(O)c3c(=O)c2c1CC=C(C)C | 3.741
COc1c(OCCCCN2CCN(C)CC2)cc2oc3cc(OCCCCN4CCN(C)CC4)c(CC=C(C)C)c(O)c3c(=O)c2c1CC=C(C)C | 3.727
CCN1CCN(CCCCOc2cc3oc4cc(OCCCCN5CCN(CC)CC5)c(OC)c(CC=C(C)C)c4c(=O)c3c(O)c2CC=C(C)C)CC1 | 7.822

Tested on: not listed separately
Experiment: Hemolytic activity against New Zealand white rabbit RBC after 1 hr by microplate reader analysis
Assay type: ADME, cell-based, Oryctolagus cuniculus, Erythrocyte
Details: rabbit red blood cells
Method in brief: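 Rabbit RBCs spun from serum at 3,000 rpm for 10 min and washed twice in PBS. Mixed with compound in DMF at 4% v/v RBCs, 1 h at 37 °C. After centrifugation, hemoglobin in the supernatant read at 576 nm. 2% Triton X-100 was the positive control and 1% DMF the negative control.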

SMILES | HC50 at 1 h [µg/mL]
COc1c(OCCCCn2cccn2)cc2oc3cc(OCCCCn4cccn4)c(CC=C(C)C)c(O)c3c(=O)c2c1CC=C(C)C | > 200
COc1c(OCCCCN2CCCC2)cc2oc3cc(OCCCCN4CCCC4)c(CCC(C)C)c(O)c3c(=O)c2c1CCC(C)C | 34.8
COc1c(OCCCCN2CCN(CCN(C)C)CC2)cc2oc3cc(OCCCCN4CCN(CCN(C)C)CC4)c(CC=C(C)C)c(O)c3c(=O)c2c1CC=C(C)C | 35.9
COc1c(OCCCCN(CCO)CCO)cc2oc3cc(OCCCCN(CCO)CCO)c(CC=C(C)C)c(O)c3c(=O)c2c1CC=C(C)C | 60.6
COc1c(OCCCCN2CCN(C)CC2)cc2oc3cc(OCCCCN4CCN(C)CC4)c(CC=C(C)C)c(O)c3c(=O)c2c1CC=C(C)C | 32.3
CCN1CCN(CCCCOc2cc3oc4cc(OCCCCN5CCN(CC)CC5)c(OC)c(CC=C(C)C)c4c(=O)c3c(O)c2CC=C(C)C)CC1 | 138
O=c1c2ccc(OCCCCN3CCCC3)cc2oc2cc(OCCCCN3CCCC3)cc(O)c12 | > 200

Tested on: Staphylococcus aureus
Experiment: Antibacterial activity against clinical isolates of methicillin-resistant Staphylococcus aureus DM21455 after 24 hrs by […]
Assay type: functional
Details: DM21455, 24 h

SMILES | MIC [µg/mL]
COc1c(OCCCCn2cccn2)cc2oc3cc(OCCCCn4cccn4)c(CC=C(C)C)c(O)c3c(=O)c2c1CC=C(C)C | > 50
COc1c(OCCCCN2CCCC2)cc2oc3cc(OCCCCN4CCCC4)c(CCC(C)C)c(O)c3c(=O)c2c1CCC(C)C | 6.25 (≈ 9.4 µM)
COc1c(OCCCCN2CCN(CCN(C)C)CC2)cc2oc3cc(OCCCCN4CCN(CCN(C)C)CC4)c(CC=C(C)C)c(O)c3c(=O)c2c1CC=C(C)C | 3.12 (≈ 3.75 µM)
COc1c(OCCCCN(CCO)CCO)cc2oc3cc(OCCCCN(CCO)CCO)c(CC=C(C)C)c(O)c3c(=O)c2c1CC=C(C)C | 0.78 (≈ 1.07 µM)
COc1c(OCCCCN2CCN(C)CC2)cc2oc3cc(OCCCCN4CCN(C)CC4)c(CC=C(C)C)c(O)c3c(=O)c2c1CC=C(C)C | 12.5 (≈ 17.4 µM)
CCN1CCN(CCCCOc2cc3oc4cc(OCCCCN5CCN(CC)CC5)c(OC)c(CC=C(C)C)c4c(=O)c3c(O)c2CC=C(C)C)CC1 | 6.25 (≈ 8.37 µM)
O=c1c2ccc(OCCCCN3CCCC3)cc2oc2cc(OCCCCN3CCCC3)cc(O)c12 | > 50

Tested on: Staphylococcus aureus
Experiment: Antibacterial activity against clinical isolates of methicillin-resistant Staphylococcus aureus DM9808R after 24 hrs by […]
Assay type: functional
Details: not given

SMILES | MIC [µg/mL]
COc1c(OCCCCn2cccn2)cc2oc3cc(OCCCCn4cccn4)c(CC=C(C)C)c(O)c3c(=O)c2c1CC=C(C)C | > 50
COc1c(OCCCCN2CCCC2)cc2oc3cc(OCCCCN4CCCC4)c(CCC(C)C)c(O)c3c(=O)c2c1CCC(C)C | 6.25 (≈ 9.4 µM)
COc1c(OCCCCN2CCN(CCN(C)C)CC2)cc2oc3cc(OCCCCN4CCN(CCN(C)C)CC4)c(CC=C(C)C)c(O)c3c(=O)c2c1CC=C(C)C | 3.12 (≈ 3.75 µM)
COc1c(OCCCCN(CCO)CCO)cc2oc3cc(OCCCCN(CCO)CCO)c(CC=C(C)C)c(O)c3c(=O)c2c1CC=C(C)C | 1.56 (≈ 2.14 µM)
COc1c(OCCCCN2CCN(C)CC2)cc2oc3cc(OCCCCN4CCN(C)CC4)c(CC=C(C)C)c(O)c3c(=O)c2c1CC=C(C)C | 12.5 (≈ 17.4 µM)
CCN1CCN(CCCCOc2cc3oc4cc(OCCCCN5CCN(CC)CC5)c(OC)c(CC=C(C)C)c4c(=O)c3c(O)c2CC=C(C)C)CC1 | 12.5 (≈ 16.7 µM)
O=c1c2ccc(OCCCCN3CCCC3)cc2oc2cc(OCCCCN3CCCC3)cc(O)c12 | > 50

Tested on: Bacillus cereus
Experiment: Antibacterial activity against clinical isolates of Bacillus cereus ATCC 11778 after 24 hrs by […]
Assay type: functional
Details: ATCC 11778, 24 h

SMILES | MIC [µg/mL]
COc1c(OCCCCn2cccn2)cc2oc3cc(OCCCCn4cccn4)c(CC=C(C)C)c(O)c3c(=O)c2c1CC=C(C)C | > 50
COc1c(OCCCCN2CCCC2)cc2oc3cc(OCCCCN4CCCC4)c(CCC(C)C)c(O)c3c(=O)c2c1CCC(C)C | 6.25 (≈ 9.4 µM)
COc1c(OCCCCN2CCN(CCN(C)C)CC2)cc2oc3cc(OCCCCN4CCN(CCN(C)C)CC4)c(CC=C(C)C)c(O)c3c(=O)c2c1CC=C(C)C | 6.25 (≈ 7.5 µM)
COc1c(OCCCCN(CCO)CCO)cc2oc3cc(OCCCCN(CCO)CCO)c(CC=C(C)C)c(O)c3c(=O)c2c1CC=C(C)C | 3.12 (≈ 4.29 µM)
COc1c(OCCCCN2CCN(C)CC2)cc2oc3cc(OCCCCN4CCN(C)CC4)c(CC=C(C)C)c(O)c3c(=O)c2c1CC=C(C)C | 12.5 (≈ 17.4 µM)
CCN1CCN(CCCCOc2cc3oc4cc(OCCCCN5CCN(CC)CC5)c(OC)c(CC=C(C)C)c4c(=O)c3c(O)c2CC=C(C)C)CC1 | 25 (≈ 33.5 µM)
O=c1c2ccc(OCCCCN3CCCC3)cc2oc2cc(OCCCCN3CCCC3)cc(O)c12 | > 50
